According to ChEMBL document CHEMBL4177662, “Phosphamide-containing diphenylpyrimidine analogues (PA-DPPYs) as potent focal adhesion kinase (FAK) inhibitors with enhanced activity against pancreatic cancer cell lines” (Bioorg Med Chem, 2017):

Key:
ASPC1 [1] = experiment: Induction of apoptosis in human Aspc-1 cells assessed as necrotic cells at 5 uM after 72 hrs by Annexin V-FITC/propidium iodide staining-based flow cytometry (reference value: 0%); format: functional
Procedure, shortened: (§1)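 AsPC-1 cells (3 to 5×10^5 per well) were treated with DMSO solvent control or compound for 72 h in medium with 5% FBS. Cells were then stained with Annexin V-FITC and propidium iodide and analysed by flow cytometry. One representative experiment shown.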

Focal adhesion kinase 1 [2] = molecular target: T1, Focal adhesion kinase 1 (Homo sapiens, UniProt Q05397); experiment: Inhibition of recombinant human N-terminal His-tagged FAK cytoplasmic domain (393 to 698 residues) expressed in baculovirus infected sf9 cells assessed as reduction in autophosphorylation after 60 mins by ADP-Glo kinase assay
Procedure, shortened: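 ADP-Glo luminescence assay. The kinase reaction ran in 1× kinase buffer with compound at 1 to 200 nM, for 60 min at room temperature. ADP-Glo reagent was then added to stop the reaction and deplete leftover ATP (40 min, room temperature). Detection reagent converted ADP to ATP for luciferase read-out (30 min). IC50 from curve fitting, mean ± SE of three independent experiments.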
Target sequence in this assay (Q05397 whole entry, the tested form may be a part): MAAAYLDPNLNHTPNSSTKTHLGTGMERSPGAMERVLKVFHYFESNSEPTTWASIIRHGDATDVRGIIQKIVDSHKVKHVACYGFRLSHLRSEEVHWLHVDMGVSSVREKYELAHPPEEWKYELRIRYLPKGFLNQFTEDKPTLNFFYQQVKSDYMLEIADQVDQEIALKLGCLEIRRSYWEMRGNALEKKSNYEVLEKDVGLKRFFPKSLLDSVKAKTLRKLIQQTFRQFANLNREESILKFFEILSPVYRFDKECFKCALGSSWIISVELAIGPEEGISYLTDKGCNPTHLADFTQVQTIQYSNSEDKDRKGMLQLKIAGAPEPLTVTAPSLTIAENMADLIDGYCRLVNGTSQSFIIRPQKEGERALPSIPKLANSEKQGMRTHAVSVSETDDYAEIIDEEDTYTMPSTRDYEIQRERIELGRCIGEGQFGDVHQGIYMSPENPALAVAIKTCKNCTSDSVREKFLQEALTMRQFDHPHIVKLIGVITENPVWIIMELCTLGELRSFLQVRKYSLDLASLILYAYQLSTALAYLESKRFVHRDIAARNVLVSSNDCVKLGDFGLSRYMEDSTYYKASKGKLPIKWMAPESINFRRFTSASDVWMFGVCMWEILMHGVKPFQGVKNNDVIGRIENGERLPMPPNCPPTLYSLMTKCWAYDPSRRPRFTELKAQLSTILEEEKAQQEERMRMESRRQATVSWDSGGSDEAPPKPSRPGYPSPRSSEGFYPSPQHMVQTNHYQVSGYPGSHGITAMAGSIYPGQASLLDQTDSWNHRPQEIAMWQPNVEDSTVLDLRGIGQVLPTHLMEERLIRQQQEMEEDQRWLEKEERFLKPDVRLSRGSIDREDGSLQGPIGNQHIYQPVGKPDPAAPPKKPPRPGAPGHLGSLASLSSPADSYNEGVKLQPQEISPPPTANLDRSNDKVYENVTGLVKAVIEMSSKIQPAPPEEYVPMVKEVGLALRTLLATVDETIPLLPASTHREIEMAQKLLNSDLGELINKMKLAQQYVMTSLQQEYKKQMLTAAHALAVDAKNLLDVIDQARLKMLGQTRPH

ASPC1 [3] = experiment: Cell cycle arrest in human Aspc-1 cells assessed as accumulation at G0/G1 phase at 5 uM after 72 hrs by propidium iodide staining-based flow cytometry (reference value: 39.41%); format: functional
ASPC1 [4] = experiment: Induction of apoptosis in human Aspc-1 cells assessed as late apoptotic cells at 10 uM after 72 hrs by Annexin V-FITC/propidium iodide staining-based flow cytometry (reference value: 0%); format: functional; procedure, shortened: as §1
ASPC1 [5] = experiment: Antiproliferative activity against human Aspc-1 cells after 72 hrs by MTT assay; format: functional, cell-based; details: ASPC1, 72 h
Procedure, shortened: (§2)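 Cells grown in DMEM with 10% FBS and 1% penicillin-streptomycin at 37 °C, 5% CO2. Seeded at 4,000 to 5,000 cells/well, cultured one day, then exposed to compounds for 72 h at 1.25 to 40 μmol/L, five replicates per concentration. MTT absorbance read at 570 nm. IC50 from five-point dose-response curves; mean of at least three separate experiments.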

ASPC1 [6] = experiment: Cell cycle arrest in human Aspc-1 cells assessed as accumulation at G0/G1 phase at 1 uM after 72 hrs by propidium iodide staining-based flow cytometry (reference value: 39.41%); format: functional
PANC-1 (human) [7] = experiment: Antiproliferative activity against human PANC-1 cells assessed as cell viability at 8 uM after 72 hrs by MTT assay (reference value: 97%); details: PANC-1, 72 h
ASPC1 [8] = experiment: Antiproliferative activity against human Aspc-1 cells assessed as cell viability at 8 uM after 48 hrs by MTT assay (reference value: 98.1%); format: functional; details: ASPC1, 48 h, read-out: Activity
ASPC1 [9] = experiment: Cell cycle arrest in human Aspc-1 cells assessed as accumulation at G2/M phase at 1 uM after 72 hrs by propidium iodide staining-based flow cytometry (reference value: 0.89%); format: functional
ASPC1 [10] = experiment: Induction of apoptosis in human Aspc-1 cells assessed as early apoptotic cells at 2.5 uM after 72 hrs by Annexin V-FITC/propidium iodide staining-based flow cytometry (reference value: 0%); format: functional; procedure, shortened: as §1
ASPC1 [11] = experiment: Antiproliferative activity against human Aspc-1 cells assessed as cell viability at 0.5 uM after 24 hrs by MTT assay (reference value: 100%); format: functional; details: ASPC1, 24 h, read-out: Activity
ASPC1 [12] = experiment: Antiproliferative activity against human Aspc-1 cells assessed as cell viability at 0.5 uM after 48 hrs by MTT assay (reference value: 98.1%); format: functional; details: ASPC1, 48 h, read-out: Activity
Focal adhesion kinase 1 [13] = molecular target: T1, Focal adhesion kinase 1; experiment: Inhibition of recombinant full length GST-tagged human FAK expressed in baculovirus expression system at 100 nM relative to control
Procedure, shortened: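 SelectScreen biochemical kinase profiling service; percent inhibition of each kinase at a single compound concentration of 100 nM.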
Target sequence in this assay (Q05397 2-1052 limits assumed): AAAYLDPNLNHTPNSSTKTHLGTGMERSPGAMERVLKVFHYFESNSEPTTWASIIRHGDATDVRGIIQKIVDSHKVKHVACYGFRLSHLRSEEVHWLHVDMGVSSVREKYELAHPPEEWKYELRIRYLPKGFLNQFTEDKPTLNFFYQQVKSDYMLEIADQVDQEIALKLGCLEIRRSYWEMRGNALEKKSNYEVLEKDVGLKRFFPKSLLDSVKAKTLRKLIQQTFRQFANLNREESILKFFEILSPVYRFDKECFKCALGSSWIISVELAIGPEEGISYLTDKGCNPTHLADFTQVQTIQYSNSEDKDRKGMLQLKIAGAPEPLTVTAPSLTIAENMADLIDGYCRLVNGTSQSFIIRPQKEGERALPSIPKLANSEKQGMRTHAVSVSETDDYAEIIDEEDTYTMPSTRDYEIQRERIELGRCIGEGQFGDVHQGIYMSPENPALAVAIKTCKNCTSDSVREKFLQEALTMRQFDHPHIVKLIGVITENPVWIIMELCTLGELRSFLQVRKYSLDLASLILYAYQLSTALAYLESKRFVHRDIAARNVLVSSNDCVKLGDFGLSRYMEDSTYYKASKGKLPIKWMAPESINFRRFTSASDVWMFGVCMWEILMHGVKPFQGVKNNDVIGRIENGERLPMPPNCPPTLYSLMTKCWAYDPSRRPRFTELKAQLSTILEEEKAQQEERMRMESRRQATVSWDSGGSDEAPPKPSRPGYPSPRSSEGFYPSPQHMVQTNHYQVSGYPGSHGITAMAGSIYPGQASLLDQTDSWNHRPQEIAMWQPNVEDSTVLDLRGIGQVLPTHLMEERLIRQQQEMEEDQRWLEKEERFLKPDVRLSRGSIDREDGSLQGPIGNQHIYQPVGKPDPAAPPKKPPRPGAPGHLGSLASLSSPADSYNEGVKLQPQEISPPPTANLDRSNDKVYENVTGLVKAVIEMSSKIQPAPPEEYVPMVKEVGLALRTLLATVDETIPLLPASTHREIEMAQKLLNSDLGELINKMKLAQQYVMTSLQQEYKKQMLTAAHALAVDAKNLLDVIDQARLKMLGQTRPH

ASPC1 [14] = experiment: Induction of apoptosis in human Aspc-1 cells assessed as early apoptotic cells at 5 uM after 72 hrs by Annexin V-FITC/propidium iodide staining-based flow cytometry (reference value: 0%); format: functional; procedure, shortened: as §1
BXPC-3 [15] = experiment: Antiproliferative activity against human BxPC3 cells assessed as cell viability at 0.5 uM after 24 hrs by MTT assay (reference value: 100%); format: functional; details: BXPC-3, 24 h, read-out: Activity
[16] = molecular target: T2, Aurora kinase A (Homo sapiens) (UniProt O14965); experiment: Inhibition of recombinant full length His-tagged human Aurora A expressed in baculovirus expression system at 100 nM relative to control
T2 sequence (whole entry): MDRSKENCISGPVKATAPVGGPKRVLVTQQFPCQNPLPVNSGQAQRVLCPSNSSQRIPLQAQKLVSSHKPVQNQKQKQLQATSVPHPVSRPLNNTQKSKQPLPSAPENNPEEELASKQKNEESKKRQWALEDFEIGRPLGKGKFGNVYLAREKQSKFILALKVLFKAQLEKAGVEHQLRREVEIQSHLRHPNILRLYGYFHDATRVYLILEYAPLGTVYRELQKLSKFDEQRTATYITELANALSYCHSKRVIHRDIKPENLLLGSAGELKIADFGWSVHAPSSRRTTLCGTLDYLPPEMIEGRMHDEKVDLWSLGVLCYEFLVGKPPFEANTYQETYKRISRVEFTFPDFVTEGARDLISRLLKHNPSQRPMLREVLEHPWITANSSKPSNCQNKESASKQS
Procedure, shortened: (§3)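 Percent inhibition of kinase activity at a single 100 nM test concentration, from an outsourced biochemical profiling screen.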

ASPC1 [17] = experiment: Antiproliferative activity against human Aspc-1 cells assessed as cell viability at 4 uM after 72 hrs by MTT assay (reference value: 97%); format: functional; details: ASPC1, 72 h, read-out: Activity
PANC-1 (human) [18] = experiment: Antiproliferative activity against human PANC-1 cells assessed as cell viability at 8 uM after 48 hrs by MTT assay (reference value: 98.8%); details: PANC-1, 48 h
PANC-1 (human) [19] = experiment: Antiproliferative activity against human PANC-1 cells assessed as cell viability at 4 uM after 72 hrs by MTT assay (reference value: 97%); details: PANC-1, 72 h
ASPC1 [20] = experiment: Antiproliferative activity against human Aspc-1 cells assessed as cell viability at 8 uM after 72 hrs by MTT assay (reference value: 97%); format: functional; details: ASPC1, 72 h, read-out: Activity
[21] = molecular target: Tyrosine-protein kinase BTK (Homo sapiens) (UniProt Q06187); experiment: Inhibition of recombinant full length His-tagged human BTK cytoplasmic domain expressed in baculovirus expression system at 100 nM relative to control; procedure, shortened: as §3
BXPC-3 [22] = experiment: Antiproliferative activity against human BxPC3 cells assessed as cell viability at 0.5 uM after 48 hrs by MTT assay (reference value: 98.8%); format: functional; details: BXPC-3, 48 h, read-out: Activity
BXPC-3 [23] = experiment: Antiproliferative activity against human BxPC3 cells assessed as cell viability at 0.5 uM after 72 hrs by MTT assay (reference value: 97%); format: functional; details: BXPC-3, 72 h, read-out: Activity
ASPC1 [24] = experiment: Induction of apoptosis in human Aspc-1 cells assessed as viable cells at 10 uM after 72 hrs by Annexin V-FITC/propidium iodide staining-based flow cytometry (reference value: 100%); format: functional; details: ASPC1, 72 h, read-out: Activity; procedure, shortened: as §1
PANC-1 = experiment: Antiproliferative activity against human PANC1 cells after 72 hrs by MTT assay; format: functional, cell-based; details: PANC-1, 72 h; procedure, shortened: as §2

Sequence of Tyrosine-protein kinase BTK (Homo sapiens) (Q06187 whole entry, the tested form may be a part): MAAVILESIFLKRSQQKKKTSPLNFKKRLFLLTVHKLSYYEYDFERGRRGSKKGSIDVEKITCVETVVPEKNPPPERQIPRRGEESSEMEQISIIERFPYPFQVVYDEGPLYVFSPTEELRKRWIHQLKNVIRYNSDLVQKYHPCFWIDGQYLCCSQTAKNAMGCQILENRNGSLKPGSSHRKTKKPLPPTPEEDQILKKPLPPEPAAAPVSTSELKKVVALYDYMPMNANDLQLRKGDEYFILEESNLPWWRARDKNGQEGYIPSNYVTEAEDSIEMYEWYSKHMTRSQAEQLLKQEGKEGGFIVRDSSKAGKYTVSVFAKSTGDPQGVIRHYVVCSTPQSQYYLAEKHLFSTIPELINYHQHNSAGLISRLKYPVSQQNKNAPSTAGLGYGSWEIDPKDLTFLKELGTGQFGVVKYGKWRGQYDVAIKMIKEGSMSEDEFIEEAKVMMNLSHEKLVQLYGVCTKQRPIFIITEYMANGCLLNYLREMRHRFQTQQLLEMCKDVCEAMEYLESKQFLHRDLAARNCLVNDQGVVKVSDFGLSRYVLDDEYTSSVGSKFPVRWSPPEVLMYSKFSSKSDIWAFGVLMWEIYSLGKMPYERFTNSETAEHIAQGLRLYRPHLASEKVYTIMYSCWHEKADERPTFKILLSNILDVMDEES

Work on `CCOP(=O)(CCCOc1ccc(Nc2ncc([N+](=O)[O-])c(Nc3ccccc3C(=O)NC)n2)cc1)N1CCOCC1` (stereo not given) yielded an Activity (ASPC1 [1]) of 3.3%, an IC50 (Focal adhesion kinase 1 [2]) of 0.00465 µM and an Activity (ASPC1 [3]) of 40.06%. For the same compound, the Activity (ASPC1 [4]) was 75.3%, the IC50 (ASPC1 [5]) was 1.66 µM and the Activity (ASPC1 [6]) was 38.6%. For the same compound, the viability at 8 µM (PANC-1 (human) [7]) was 18.1%, the viability at 8 µM (ASPC1 [8]) was 30.2% and the Activity (ASPC1 [9]) was 13%. The Activity (ASPC1 [10]) was 21%, the viability at 0.5 µM (ASPC1 [11]) was 99.4% and the viability at 0.5 µM (ASPC1 [12]) was 97.4%. For the same compound, the inhibition (Focal adhesion kinase 1 [13]) was 92%, the Activity (ASPC1 [14]) was 16.3% and the viability at 0.5 µM (BXPC-3 [15]) was 98%. The inhibition [16] was 48%, the viability at 4 µM (ASPC1 [17]) was 40.8% and the viability at 8 µM (PANC-1 (human) [18]) was 29.5%. For the same compound, the viability at 4 µM (PANC-1 (human) [19]) was 58.4%, the viability at 8 µM (ASPC1 [20]) was 16.8% and the inhibition [21] was 33%. It also gave a viability at 0.5 µM (BXPC-3 [22]) of 96.7%, a viability at 0.5 µM (BXPC-3 [23]) of 69.8% and a viability at 10 µM (ASPC1 [24]) of 7.7%. The IC50 (PANC-1) was over 40 µM.
